Laboratory results published in ChEMBL document CHEMBL4138058, “Design and synthesis of novel selective estrogen receptor degradation inducers based on the diphenylheptane skeleton” (Medchemcomm, 2017).

What was measured:
Format in all cases: cell-based
[1] = biological target: T1, Vitamin D3 receptor (Homo sapiens) (UniProt P11473); assay: Downregulation of VDR expression in human MCF7 cells at 10 uM after 6 hrs by Western blot method relative to lamin B
T1 sequence (whole entry): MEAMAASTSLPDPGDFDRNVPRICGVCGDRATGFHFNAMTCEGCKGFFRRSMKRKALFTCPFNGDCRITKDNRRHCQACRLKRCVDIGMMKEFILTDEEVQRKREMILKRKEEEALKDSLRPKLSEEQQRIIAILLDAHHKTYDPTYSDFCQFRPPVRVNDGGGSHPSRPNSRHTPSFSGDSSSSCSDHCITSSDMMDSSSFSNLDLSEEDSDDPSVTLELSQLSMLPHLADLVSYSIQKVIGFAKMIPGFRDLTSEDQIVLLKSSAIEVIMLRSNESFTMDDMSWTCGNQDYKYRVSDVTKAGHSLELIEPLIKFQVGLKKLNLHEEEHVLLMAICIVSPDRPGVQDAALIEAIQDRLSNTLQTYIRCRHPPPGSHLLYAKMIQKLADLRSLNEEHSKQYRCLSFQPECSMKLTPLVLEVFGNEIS
Outline: (§1)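 MCF-7 cells kept in DMEM with 10% FBS, kanamycin and 10 μg/mL insulin, then exposed to compounds for 6 h. Lysates made in SDS buffer (0.1 M Tris-HCl pH 8.0, 10% glycerol, 1% SDS), boiled, BCA-normalized and run on SDS-PAGE. Blots probed with anti-ERα, AR, AhR or VDR and β-actin or lamin B. Chemiluminescence quantified as target/loading-protein ratio; means ± S.E., n=3.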

[2] = biological target: T2, Aryl hydrocarbon receptor (Homo sapiens, UniProt P35869); assay: Downregulation of AhR expression in human MCF7 cells at 1 uM after 6 hrs by Western blot method relative to lamin B; conditions: mcf7, 6 h; outline: as §1
T2 sequence (P35869 whole entry): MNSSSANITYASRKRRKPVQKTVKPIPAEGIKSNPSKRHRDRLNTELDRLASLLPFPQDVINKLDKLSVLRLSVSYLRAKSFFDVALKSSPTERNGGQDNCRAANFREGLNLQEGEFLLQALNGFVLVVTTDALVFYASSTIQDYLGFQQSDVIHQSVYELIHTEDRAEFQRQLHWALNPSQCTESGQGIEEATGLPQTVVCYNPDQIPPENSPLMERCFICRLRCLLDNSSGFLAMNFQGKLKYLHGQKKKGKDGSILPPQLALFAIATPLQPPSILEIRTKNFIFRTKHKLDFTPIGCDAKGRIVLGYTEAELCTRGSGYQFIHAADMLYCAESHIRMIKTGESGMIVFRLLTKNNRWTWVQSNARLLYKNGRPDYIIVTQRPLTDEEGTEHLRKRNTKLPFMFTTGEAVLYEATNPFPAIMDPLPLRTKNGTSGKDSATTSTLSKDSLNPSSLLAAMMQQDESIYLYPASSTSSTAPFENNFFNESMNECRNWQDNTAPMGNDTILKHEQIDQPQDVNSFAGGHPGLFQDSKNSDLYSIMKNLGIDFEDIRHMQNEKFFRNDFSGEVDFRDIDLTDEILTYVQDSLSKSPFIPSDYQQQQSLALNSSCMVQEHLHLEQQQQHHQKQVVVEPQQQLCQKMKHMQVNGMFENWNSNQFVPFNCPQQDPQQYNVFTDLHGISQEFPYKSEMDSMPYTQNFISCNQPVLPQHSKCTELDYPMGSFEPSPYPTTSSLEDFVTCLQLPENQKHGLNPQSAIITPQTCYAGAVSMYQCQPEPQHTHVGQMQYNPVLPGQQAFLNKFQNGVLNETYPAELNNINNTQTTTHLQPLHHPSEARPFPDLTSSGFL

[3] = biological target: T1, Vitamin D3 receptor (Homo sapiens); assay: Downregulation of VDR expression in human MCF7 cells at 1 uM after 6 hrs in presence of proteasome inhibitor MG132 by Western blot method relative to lamin B; outline: as §1
[4] = biological target: T3, Androgen receptor (Homo sapiens) (UniProt P10275); assay: Downregulation of androgen receptor expression in human MCF7 cells at 1 uM after 6 hrs by Western blot method relative to lamin B; outline: as §1
T3 sequence (whole entry): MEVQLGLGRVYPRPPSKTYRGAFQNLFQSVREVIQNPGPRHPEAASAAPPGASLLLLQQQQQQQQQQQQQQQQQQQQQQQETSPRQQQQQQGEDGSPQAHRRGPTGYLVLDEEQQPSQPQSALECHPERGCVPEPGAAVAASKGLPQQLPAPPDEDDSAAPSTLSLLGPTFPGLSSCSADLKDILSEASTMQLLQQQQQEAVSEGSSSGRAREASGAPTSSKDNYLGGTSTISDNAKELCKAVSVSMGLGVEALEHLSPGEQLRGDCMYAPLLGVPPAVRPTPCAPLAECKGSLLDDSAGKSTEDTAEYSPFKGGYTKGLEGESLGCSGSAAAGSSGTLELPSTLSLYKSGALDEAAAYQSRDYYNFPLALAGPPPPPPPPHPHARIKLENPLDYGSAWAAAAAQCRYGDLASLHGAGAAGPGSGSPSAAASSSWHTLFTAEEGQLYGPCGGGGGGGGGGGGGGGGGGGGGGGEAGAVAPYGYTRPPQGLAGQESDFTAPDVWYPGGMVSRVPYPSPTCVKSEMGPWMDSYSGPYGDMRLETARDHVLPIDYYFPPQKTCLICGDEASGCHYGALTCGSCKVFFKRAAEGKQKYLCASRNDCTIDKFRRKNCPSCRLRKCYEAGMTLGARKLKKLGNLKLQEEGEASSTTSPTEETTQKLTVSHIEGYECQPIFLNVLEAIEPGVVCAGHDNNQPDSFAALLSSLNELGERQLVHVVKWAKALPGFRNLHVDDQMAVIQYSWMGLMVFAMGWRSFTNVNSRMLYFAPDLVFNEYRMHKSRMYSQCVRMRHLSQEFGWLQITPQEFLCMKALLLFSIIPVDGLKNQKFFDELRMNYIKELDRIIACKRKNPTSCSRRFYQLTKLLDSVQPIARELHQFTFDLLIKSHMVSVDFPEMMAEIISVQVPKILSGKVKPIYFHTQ

Activity [1]: 80%
Activity [2]: 87%
Activity [3]: 98%
Activity [4]: 94%
SMILES: CCCCCCCCCCNCCOc1ccc(C(CCC)(CCC)c2ccc(O)c(C)c2)cc1C
